# According to ChEMBL document CHEMBL1157144, “Novel 16-membered macrolides modified at C-12 and C-13 positions of midecamycin A1 and miokamycin. Part 1: Synthesis and evaluation of 12,13-carbamate and 12-arylalkylamino-13-hydroxy analogues” (2008):
# Columns and labels:
# Assay type in all cases: functional
# Streptococcus pyogenes [1] = test: Antibacterial activity against ermB-constitutive resistant Streptococcus pyogenes after 20 hrs by agar dilution method
# Method in brief: (§1)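 Agar dilution MIC. Streptococcal strains were pre-cultured on blood agar plates. A 5 µl portion of a cell suspension of about 10^6 CFU/ml was inoculated onto Sensitivity disk agar supplemented with 5% horse blood. Plates were incubated at 37 °C for 20 h, then MIC was read.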
# Staphylococcus aureus [2] = test: Antibacterial activity against standard Staphylococcus aureus after 20 hrs by agar dilution method
# Method in brief: (§2)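 Agar dilution MIC. The inoculum came from a seed culture in Sensitivity test broth. A 5 µl portion of a cell suspension of about 10^6 CFU/ml was inoculated onto Sensitivity disk agar supplemented with 5% horse blood. Plates were incubated at 37 °C for 20 h, then MIC was read.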
# Haemophilus influenzae [3] = test: Antibacterial activity against susceptible Haemophilus influenzae after 20 hrs by agar dilution method
# Method in brief: (§3)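 MIC by agar dilution. Strains grown on blood agar plates for seed culture. About 5 µl of a suspension of roughly 10^6 CFU/ml spotted onto Sensitivity disk agar with 5% horse blood. Plates incubated at 37 °C for 20 h, then MIC read.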
# Staphylococcus aureus [4] = test: Antibacterial activity against ermB-inducible resistant Staphylococcus aureus after 20 hrs by agar dilution method; method in brief: as §2
# Haemophilus influenzae [5] = test: Antibacterial activity against standard Haemophilus influenzae after 20 hrs by agar dilution method; method in brief: as §3
# Staphylococcus aureus [6] = test: Antibacterial activity against ermA-constitutive resistant Staphylococcus aureus after 20 hrs by agar dilution method; method in brief: as §2
# Streptococcus pyogenes [7] = test: Antibacterial activity against mefE efflux-resistant Streptococcus pyogenes after 20 hrs by agar dilution method; method in brief: as §1
# Staphylococcus aureus [8] = test: Antibacterial activity against ermC-inducible resistant Staphylococcus aureus after 20 hrs by agar dilution method; method in brief: as §2
# Streptococcus pyogenes [9] = test: Antibacterial activity against standard Streptococcus pyogenes after 20 hrs by agar dilution method; method in brief: as §3
# Streptococcus pneumoniae [10] = test: Antibacterial activity against susceptible Streptococcus pneumoniae after 20 hrs by agar dilution method; method in brief: as §3
# Streptococcus pneumoniae [11] = test: Antibacterial activity against ermB-inducible resistant Streptococcus pneumoniae after 20 hrs by agar dilution method; method in brief: as §1
# Moraxella catarrhalis = test: Antibacterial activity against standard Moraxella catarrhalis after 20 hrs by agar dilution method; method in brief: as §3
# Staphylococcus aureus [12] = test: Antibacterial activity against susceptible Staphylococcus aureus after 20 hrs by agar dilution method; method in brief: as §2
# Streptococcus pneumoniae [13] = test: Antibacterial activity against mefE efflux-resistant Streptococcus pneumoniae after 20 hrs by agar dilution method; method in brief: as §1
# Streptococcus pneumoniae [14] = test: Antibacterial activity against ermB-constitutive resistant Streptococcus pneumoniae after 20 hrs by agar dilution method; method in brief: as §1
SMILES,MIC (Streptococcus pyogenes [1]),MIC (Staphylococcus aureus [2]),MIC (Haemophilus influenzae [3]),MIC (Staphylococcus aureus [4]),MIC (Haemophilus influenzae [5]),MIC (Staphylococcus aureus [6]),MIC (Streptococcus pyogenes [7]),MIC (Staphylococcus aureus [8]),MIC (Streptococcus pyogenes [9]),MIC (Streptococcus pneumoniae [10]),MIC (Streptococcus pneumoniae [11]),MIC (Moraxella catarrhalis),MIC (Staphylococcus aureus [12]),MIC (Streptococcus pneumoniae [13]),MIC (Streptococcus pneumoniae [14])
CCC(=O)O[C@@H]1CC(=O)O[C@H](C)C[C@H](O)[C@H](N(C)CCCc2cnc3ccccc3c2)/C=C/[C@H](OC(C)=O)[C@H](C)C[C@H](CC=O)[C@H](O[C@@H]2O[C@H](C)[C@@H](O)[C@H](N(C)C)[C@H]2O)[C@H]1OC,> 100 µg/mL,1.56 µg/mL,6.25 µg/mL,1.56 µg/mL,1.56 µg/mL,> 100 µg/mL,3.13 µg/mL,1.56 µg/mL,0.78 µg/mL,0.2 µg/mL,> 100 µg/mL,0.2 µg/mL,1.56 µg/mL,0.39 µg/mL,> 100 µg/mL
CCC(=O)O[C@@H]1CC(=O)O[C@H](C)C[C@H](O)[C@H](N(C)CCCc2ccccc2)/C=C/[C@H](OC(C)=O)[C@H](C)C[C@H](CC=O)[C@H](O[C@@H]2O[C@H](C)[C@@H](O[C@H]3C[C@@](C)(OC(C)=O)[C@@H](OC(=O)CC)[C@H](C)O3)[C@H](N(C)C)[C@H]2O)[C@H]1OC,50 µg/mL,0.39 µg/mL,25 µg/mL,0.2 µg/mL,3.13 µg/mL,> 100 µg/mL,0.1 µg/mL,0.39 µg/mL,0.05 µg/mL,0.05 µg/mL,1.56 µg/mL,0.39 µg/mL,0.39 µg/mL,0.1 µg/mL,> 100 µg/mL
CCC(=O)O[C@@H]1CC(=O)O[C@H](C)C[C@H](O)[C@H](N(C)CCCCCCCc2ccccc2)/C=C/[C@H](OC(C)=O)[C@H](C)C[C@H](CC=O)[C@H](O[C@@H]2O[C@H](C)[C@@H](O[C@H]3C[C@@](C)(O)[C@@H](OC(=O)CC)[C@H](C)O3)[C@H](N(C)C)[C@H]2O)[C@H]1OC,25 µg/mL,1.56 µg/mL,25 µg/mL,0.78 µg/mL,12.5 µg/mL,100 µg/mL,0.78 µg/mL,1.56 µg/mL,0.39 µg/mL,0.39 µg/mL,12.5 µg/mL,3.13 µg/mL,0.78 µg/mL,0.39 µg/mL,25 µg/mL
CCC(=O)O[C@@H]1CC(=O)O[C@H](C)C[C@H](O)[C@H](N(C)CCCc2ccnc3ccccc23)/C=C/[C@H](OC(C)=O)[C@H](C)C[C@H](CC=O)[C@H](O[C@@H]2O[C@H](C)[C@@H](O)[C@H](N(C)C)[C@H]2O)[C@H]1OC,> 50 µg/mL,0.2 µg/mL,1.56 µg/mL,0.39 µg/mL,0.39 µg/mL,> 50 µg/mL,1.56 µg/mL,0.39 µg/mL,0.1 µg/mL,0.025 µg/mL,12.5 µg/mL,0.05 µg/mL,0.39 µg/mL,0.1 µg/mL,> 50 µg/mL
CCC(=O)O[C@@H]1CC(=O)O[C@H](C)C[C@H](O)[C@H](N(C)CCCn2cnc(-c3cccnc3)c2)/C=C/[C@H](OC(C)=O)[C@H](C)C[C@H](CC=O)[C@H](O[C@@H]2O[C@H](C)[C@@H](O[C@H]3C[C@@](C)(O)[C@@H](OC(=O)CC)[C@H](C)O3)[C@H](N(C)C)[C@H]2O)[C@H]1OC,> 100 µg/mL,0.39 µg/mL,25 µg/mL,0.39 µg/mL,1.56 µg/mL,> 100 µg/mL,0.2 µg/mL,0.39 µg/mL,0.1 µg/mL,0.06 µg/mL,100 µg/mL,1.56 µg/mL,0.2 µg/mL,0.1 µg/mL,> 100 µg/mL
